Tests used:
mu-opioid receptors, MOR = mu-opioid receptors, MOR (Rattus norvegicus, UniProt P33535); assay: [^3H]DAMGO competition binding, rat brain membranes
MOR (OPRM1) = MOR (OPRM1) (Homo sapiens, UniProt P35372); assay: cAMP BRET; assay type: cell-based; conditions: HEK-293 cells, up to a concentration of 1 mM
Method in brief: (§1)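 HEK-293 cells (DMEM, 10% FBS, 37°C/5% CO2) were PEI-transfected with 5 μg untagged MOR, KOR or DOR plus 5 μg CAMYEL cAMP biosensor and used 48 h later. Cells were suspended in DPBS with 100 μM metabisulfite and 5.5 mM glucose and kept 45 min in the dark. Forskolin (10 μM) was added for 5 min, then coelenterazine H (5 μM) for 5 min, then compound. BRET (535/475 nm) was read 5 min later, forskolin-only background subtracted, and expressed as % of each receptor's maximum. Triplicates; 3–6 experiments for EC50/Emax.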

KOR (OPRK1) = KOR (OPRK1) (Homo sapiens, UniProt P41145); assay: cAMP BRET; assay type: cell-based; conditions: HEK-293 cells, up to a concentration of 1 mM
Sequence of KOR (OPRK1) (P41145 whole entry): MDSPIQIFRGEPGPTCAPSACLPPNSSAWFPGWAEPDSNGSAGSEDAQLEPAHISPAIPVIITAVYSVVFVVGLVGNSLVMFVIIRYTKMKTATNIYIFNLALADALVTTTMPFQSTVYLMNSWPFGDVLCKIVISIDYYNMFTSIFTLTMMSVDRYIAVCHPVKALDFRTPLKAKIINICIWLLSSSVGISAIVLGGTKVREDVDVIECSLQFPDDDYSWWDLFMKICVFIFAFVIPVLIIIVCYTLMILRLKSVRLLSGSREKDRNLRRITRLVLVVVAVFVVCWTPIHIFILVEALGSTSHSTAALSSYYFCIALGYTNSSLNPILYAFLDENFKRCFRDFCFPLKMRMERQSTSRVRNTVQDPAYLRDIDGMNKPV
Method in brief: as §1

[1] = target: delta-opioid receptor (DOR; OPRD1) (Homo sapiens, UniProt P41143); assay: cAMP BRET; assay type: cell-based; conditions: HEK-293 cells, up to a concentration of 1 mM
Sequence of delta-opioid receptor (DOR; OPRD1) (P41143 whole entry): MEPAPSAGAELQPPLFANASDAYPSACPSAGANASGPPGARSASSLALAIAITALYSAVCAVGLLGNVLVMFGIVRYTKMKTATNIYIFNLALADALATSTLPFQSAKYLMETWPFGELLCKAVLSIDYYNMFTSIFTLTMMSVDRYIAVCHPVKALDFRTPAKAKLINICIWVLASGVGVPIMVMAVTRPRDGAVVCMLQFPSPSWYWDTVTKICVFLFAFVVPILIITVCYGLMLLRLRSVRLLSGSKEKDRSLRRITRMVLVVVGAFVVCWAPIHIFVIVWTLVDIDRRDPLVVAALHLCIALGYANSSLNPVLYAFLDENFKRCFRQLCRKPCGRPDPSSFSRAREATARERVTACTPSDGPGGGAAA
Method in brief: as §1

NK1R = NK1R (Rattus norvegicus, UniProt P14600); assay: [^3H]-Substance P binding, rat whole brain membrane homogenates
Sequence of NK1R (P14600 whole entry): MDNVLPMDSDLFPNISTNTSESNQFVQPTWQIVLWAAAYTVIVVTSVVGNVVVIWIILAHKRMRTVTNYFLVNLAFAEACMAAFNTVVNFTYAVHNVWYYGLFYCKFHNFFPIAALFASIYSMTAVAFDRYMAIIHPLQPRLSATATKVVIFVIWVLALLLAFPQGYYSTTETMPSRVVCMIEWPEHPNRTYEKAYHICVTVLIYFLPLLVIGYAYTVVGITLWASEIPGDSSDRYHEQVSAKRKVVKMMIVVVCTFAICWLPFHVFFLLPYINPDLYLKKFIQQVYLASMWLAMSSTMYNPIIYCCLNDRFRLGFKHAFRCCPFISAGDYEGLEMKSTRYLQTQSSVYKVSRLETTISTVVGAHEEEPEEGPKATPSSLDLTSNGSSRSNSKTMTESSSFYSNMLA

mGluR3 = mGluR3 (Homo sapiens, UniProt Q14832); assay: [^3H]LY341495 competition binding, recombinant receptor membranes; conditions: membranes expressing human recombinant mGluR3
Sequence of mGluR3 (Q14832 23-879): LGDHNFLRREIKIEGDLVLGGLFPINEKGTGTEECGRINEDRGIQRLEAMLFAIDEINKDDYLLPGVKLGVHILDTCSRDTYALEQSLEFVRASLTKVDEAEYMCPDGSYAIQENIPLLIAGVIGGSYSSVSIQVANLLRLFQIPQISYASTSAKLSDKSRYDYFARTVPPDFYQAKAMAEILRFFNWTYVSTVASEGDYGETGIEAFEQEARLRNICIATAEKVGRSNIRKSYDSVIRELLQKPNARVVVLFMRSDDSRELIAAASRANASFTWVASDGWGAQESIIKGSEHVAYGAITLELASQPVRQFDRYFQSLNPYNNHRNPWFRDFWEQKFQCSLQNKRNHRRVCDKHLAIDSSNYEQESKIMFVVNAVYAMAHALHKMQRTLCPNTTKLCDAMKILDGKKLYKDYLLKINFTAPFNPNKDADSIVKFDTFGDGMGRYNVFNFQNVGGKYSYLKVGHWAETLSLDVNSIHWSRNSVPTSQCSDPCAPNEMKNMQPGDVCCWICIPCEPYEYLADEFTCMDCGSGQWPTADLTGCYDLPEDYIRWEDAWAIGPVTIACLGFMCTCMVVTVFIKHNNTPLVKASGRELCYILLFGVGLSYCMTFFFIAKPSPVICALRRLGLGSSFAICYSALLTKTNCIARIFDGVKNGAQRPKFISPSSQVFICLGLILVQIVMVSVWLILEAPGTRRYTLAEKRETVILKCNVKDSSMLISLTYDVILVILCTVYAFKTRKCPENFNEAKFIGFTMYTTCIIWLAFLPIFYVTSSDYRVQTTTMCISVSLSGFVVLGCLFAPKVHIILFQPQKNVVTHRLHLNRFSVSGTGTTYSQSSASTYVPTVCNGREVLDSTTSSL

mGluR1 = mGluR1 (Homo sapiens, UniProt Q13255); assay: mGluR functional assay; assay type: biochemical
mGluR4 = mGluR4 (Homo sapiens, UniProt Q14833); assay: mGluR functional assay; assay type: biochemical
mGluR5 = mGluR5 (Homo sapiens, UniProt P41594); assay: mGluR functional assay; assay type: biochemical
Sequence of mGluR5 (P41594 21-1212): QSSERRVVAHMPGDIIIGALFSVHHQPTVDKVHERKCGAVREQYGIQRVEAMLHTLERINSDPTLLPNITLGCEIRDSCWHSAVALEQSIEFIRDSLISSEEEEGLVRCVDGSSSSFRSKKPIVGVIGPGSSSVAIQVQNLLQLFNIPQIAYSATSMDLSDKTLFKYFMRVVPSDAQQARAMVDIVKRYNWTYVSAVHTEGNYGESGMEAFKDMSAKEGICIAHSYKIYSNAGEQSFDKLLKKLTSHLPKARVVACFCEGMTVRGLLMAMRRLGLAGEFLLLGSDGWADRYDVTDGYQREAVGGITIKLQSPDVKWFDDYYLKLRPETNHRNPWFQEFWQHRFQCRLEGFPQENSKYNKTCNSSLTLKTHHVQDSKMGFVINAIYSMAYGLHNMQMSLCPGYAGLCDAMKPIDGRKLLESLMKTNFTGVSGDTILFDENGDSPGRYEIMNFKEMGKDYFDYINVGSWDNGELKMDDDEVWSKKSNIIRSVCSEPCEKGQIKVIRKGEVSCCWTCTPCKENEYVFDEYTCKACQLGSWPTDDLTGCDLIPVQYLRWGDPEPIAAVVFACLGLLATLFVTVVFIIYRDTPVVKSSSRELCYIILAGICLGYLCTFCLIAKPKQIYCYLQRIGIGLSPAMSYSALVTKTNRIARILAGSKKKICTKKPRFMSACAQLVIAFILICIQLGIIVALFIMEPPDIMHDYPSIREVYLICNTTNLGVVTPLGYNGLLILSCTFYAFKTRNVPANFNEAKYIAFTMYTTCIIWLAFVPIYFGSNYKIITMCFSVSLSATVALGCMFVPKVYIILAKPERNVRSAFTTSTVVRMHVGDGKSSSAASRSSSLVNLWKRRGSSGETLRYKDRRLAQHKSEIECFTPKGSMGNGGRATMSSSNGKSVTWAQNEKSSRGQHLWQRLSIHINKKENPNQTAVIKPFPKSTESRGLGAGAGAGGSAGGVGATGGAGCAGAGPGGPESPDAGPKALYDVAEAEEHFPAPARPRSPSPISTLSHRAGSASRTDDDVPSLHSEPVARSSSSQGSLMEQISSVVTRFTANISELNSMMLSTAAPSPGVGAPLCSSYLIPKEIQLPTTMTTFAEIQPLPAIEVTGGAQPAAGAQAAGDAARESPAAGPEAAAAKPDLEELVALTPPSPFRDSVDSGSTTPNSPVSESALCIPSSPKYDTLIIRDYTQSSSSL

mGluR6 = mGluR6 (Homo sapiens, UniProt O15303); assay: mGluR functional assay; assay type: biochemical
Sequence of mGluR6 (O15303 25-877): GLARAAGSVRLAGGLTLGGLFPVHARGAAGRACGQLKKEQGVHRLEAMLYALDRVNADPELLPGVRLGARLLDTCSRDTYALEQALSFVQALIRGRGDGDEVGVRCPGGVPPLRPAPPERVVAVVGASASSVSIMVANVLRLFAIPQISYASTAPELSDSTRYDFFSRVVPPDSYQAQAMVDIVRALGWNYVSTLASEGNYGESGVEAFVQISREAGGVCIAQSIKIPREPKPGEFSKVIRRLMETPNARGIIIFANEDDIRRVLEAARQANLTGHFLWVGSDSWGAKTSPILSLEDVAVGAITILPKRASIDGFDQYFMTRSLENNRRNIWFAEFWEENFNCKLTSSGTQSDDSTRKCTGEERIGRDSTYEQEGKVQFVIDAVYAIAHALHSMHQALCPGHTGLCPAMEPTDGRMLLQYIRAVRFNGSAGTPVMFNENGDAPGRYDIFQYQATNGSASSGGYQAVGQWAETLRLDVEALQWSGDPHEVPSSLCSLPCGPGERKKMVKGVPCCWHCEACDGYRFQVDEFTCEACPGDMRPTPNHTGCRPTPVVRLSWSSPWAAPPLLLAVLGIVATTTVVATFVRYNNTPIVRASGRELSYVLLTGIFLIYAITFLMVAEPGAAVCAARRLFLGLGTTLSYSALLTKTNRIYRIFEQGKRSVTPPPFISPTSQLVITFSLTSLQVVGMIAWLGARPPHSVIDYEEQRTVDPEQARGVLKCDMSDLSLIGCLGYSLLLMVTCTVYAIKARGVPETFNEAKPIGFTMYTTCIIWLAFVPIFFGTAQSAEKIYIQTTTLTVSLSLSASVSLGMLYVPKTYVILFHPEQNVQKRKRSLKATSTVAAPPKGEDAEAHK

sigma-1 receptors = sigma-1 receptors (Rattus norvegicus, UniProt Q9R0C9); assay: [^3H]-pentazocine competition binding, rat brain membranes
Sequence of sigma-1 receptors (Q9R0C9 whole entry): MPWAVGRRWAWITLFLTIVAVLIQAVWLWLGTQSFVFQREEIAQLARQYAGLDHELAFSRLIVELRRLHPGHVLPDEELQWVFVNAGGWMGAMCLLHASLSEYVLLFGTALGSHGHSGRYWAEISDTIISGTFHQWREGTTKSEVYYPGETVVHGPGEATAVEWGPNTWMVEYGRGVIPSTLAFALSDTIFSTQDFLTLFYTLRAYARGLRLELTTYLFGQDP

[2] = target: estrogen receptor alpha (ERα) (Homo sapiens, UniProt P03372); assay: Screening and target deconvolution experiments; assay type: binding
rats [3] = assay: [^18F]-FDG PET brain metabolic mapping; assay type: in vivo, rat; conditions: 10 mg/kg i.v. infusion in 40 min
Method in brief: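 Rats were handling- and arena-habituated and fasted 16 h. Awake in an open field, they received a continuous IV infusion of buffered saline (n = 4) or test compound (10 mg/kg over 40 min, n = 5). Ten min after infusion start, [18F]-FDG (13 MBq) was given IP. Rats were anesthetized 30 min later and brains PET-scanned. SUVR images used whole brain as reference, analysed voxel-wise and by atlas-based ROIs.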

mice [4] = assay: Forced swimming test; assay type: in vivo, mouse; conditions: 24 hours after
Method in brief: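 Male CD-1 mice (35–40 g, n = 8/condition) received a single IP dose of test compound (1, 3 or 10 mg/kg) or saline 24 h before a 6-min swim under 800 lux. Cylinders were 30 cm high × 20 cm diameter, holding 15 cm of water at 23 ± 1°C. A blinded observer scored immobility from video over the last 4 min.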

mice [5] = assay: Open-field locomotor activity; assay type: in vivo, mouse; conditions: male mice; single 10, 30, 65 mg/kg IP
mice [6] = assay: Conditioned place preference; assay type: in vivo, mouse; conditions: male mice
Method in brief: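 Male C57BL/6J mice (20–25 g, n = 8/group) received saline or test compound (10, 30 or 65 mg/kg IP) before 15-min confinement to one side of a two-sided chamber (clear/white vs checkered/black). Vehicle was given before the opposite side on alternate days, counterbalanced across 6 conditioning days. A 20-min free-exploration pre-test came first, within 8 daily sessions. Infrared beams tracked time per side and distance travelled.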

rats [7] = assay: Intravenous self-administration; assay type: in vivo, rat
Method in brief: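 Male rats had jugular catheters placed under isoflurane and recovered 6–8 days. They were food-restricted (18–20 g/day) on a reverse 12-h cycle. For training (n = 14), rats self-administered test compound at 0.5 mg/kg/infusion IV, FR1 with 20-s timeout, for 16 days. For dose-response (n = 8/condition), unit doses of 0.125, 0.25, 0.5 or 1.0 mg/kg/infusion were given in randomized sequence, 1 h/day for 8 days. Read-out was infusions earned.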

rats [8] = assay: Heroin self-administration and substitution; assay type: in vivo, rat; conditions: 0.5 mg/kg/inf IV
[9] = after i.p. injection of antidepressant-relevant doses in mice; cited from earlier work
NMDAR = conditions: cited from earlier work
opioid receptors = conditions: not tested experimentally; cited from earlier work
mice [10] = conditions: cited from earlier work

Sequence of mu-opioid receptors, MOR (P33535 whole entry): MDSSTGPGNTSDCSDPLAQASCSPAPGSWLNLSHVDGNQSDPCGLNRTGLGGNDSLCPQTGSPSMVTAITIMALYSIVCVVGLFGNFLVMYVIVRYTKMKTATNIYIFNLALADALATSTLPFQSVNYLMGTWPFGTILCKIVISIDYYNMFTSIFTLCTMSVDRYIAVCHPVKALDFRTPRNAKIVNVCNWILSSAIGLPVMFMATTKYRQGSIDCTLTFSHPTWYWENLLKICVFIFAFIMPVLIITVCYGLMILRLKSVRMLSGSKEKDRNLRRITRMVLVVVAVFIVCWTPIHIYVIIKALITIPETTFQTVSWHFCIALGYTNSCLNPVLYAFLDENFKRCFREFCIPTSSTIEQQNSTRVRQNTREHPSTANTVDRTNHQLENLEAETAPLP

## N[C@@]1(c2ccccc2Cl)CCC[C@@H](O)C1=O [(2R,6R)-HNK, (2R,6R)-hydroxynorketamine]
mu-opioid receptors, MOR; concentrations up to 100 μM
  binding to opioid receptors (MOR): does not bind
mu-opioid receptors, MOR; rat brain membranes
  MOR binding, displacement of [^3H]DAMGO: failed to displace
MOR (OPRM1)
  cAMP response (inhibition of cAMP accumulation): did not induce any cAMP response
KOR (OPRK1)
  cAMP response (inhibition of cAMP accumulation): did not induce any cAMP response
[1]
  cAMP response (inhibition of cAMP accumulation): did not induce any cAMP response
NK1R
  [^3H]-Substance P binding: did not alter
mGluR3
  displacement of [^3H]LY341475: failed to displace
mGluR1
  effect in functional assay at mGluR1: no effects
mGluR4
  effect in functional assay at mGluR4: no effects
mGluR5
  effect in functional assay at mGluR5: no effects
mGluR6
  effect in functional assay at mGluR6: no effects
sigma-1 receptors
  binding to sigma receptors ([^3H]-pentazocine): did not bind
[2]
  interaction with ERα: failed to interact
Rats [3]
  metabolic activity in the PFC: did not see any metabolic activity
  regional metabolic connectivity profile: closely resembled the saline condition
Rats [3]; insula, nucleus accumbens, globus pallidus, thalamus, cortices, cerebellum
  brain metabolic activity ([^18F]-FDG uptake), voxel-wise analysis: mild but significant increase
Rats [3]; vs saline
  FDG uptake in the nucleus accumbens, ROI-based: ~ 10 % increase
Mice [4]; 1 mg/kg IP
  immobility time in forced swimming test, difference from vehicle: but not 1 mg/kg
Mice [4]; 3 or 10 mg/kg IP, single administration
  immobility time in forced swimming test: reduced immobility time
Mice [5]
  locomotor activity, acute: did not alter locomotor activity
Mice [6]; 10, 30, 65 mg/kg IP, CPP conditioning sessions
  locomotor activity, repeated administration: did not produce any changes in locomotor activity
Mice [6]; repeated 10, 30, 65 mg/kg IP
  conditioned place preference: did not induce CPP
Mice [6]; repeated administration
  locomotor sensitization: did not induce sensitization
Rats [7]; male rats, 0.5 mg/kg/inf IV, FR1, 20-s timeout, 16 days
  self-administration training: not a reliable reinforcer
Rats [7]; rats, unit doses 0.125, 0.25, or 1 mg/kg/inf
  self-administration dose-response: did not respond
Rats [8]
  pressing on first session after heroin substitution: pressed significantly more
  self-administration on successive sessions after heroin substitution: rapid extinction of self-administration
[9]
  maximum extracellular concentration in the hippocampus: ~ 8 μM
NMDAR; 10 μM, cultured hippocampal neurons
  effect on NMDAR function: no effect
NMDAR; 50 μM
  reduction in synaptic NMDAR currents: ~ 40%
Opioid receptors
  affinity for opioid receptors by computational modeling: high (i.e. in the nanomolar range) affinity
Mice [10]
  pain reduction after naloxone pretreatment: not blocked by naloxone pretreatment

From publication PMC10013843 (Molecular psychiatry, 2022)
